# Assay outcomes as filed in PubChem.
# Rows were chosen to be rich in hits. Some 1% of all compounds tested hit in one or more screens of this group.
# Yeast growth tox = Compounds toxic to wild-type S. cerevisiae growth; A595 turbidity, 16 h; growth inhibition, % at 25 µM (by protocol); 30,000 tested, 0.3% active; AID 685;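 active means mutant and wild-type yeast strains alike exhibit over 30% growth inhibition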;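 further: 0% = untreated cell controls and 100% = YPD media blanks without cells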
#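 Schedule: 16 h growth with compound, 30 °C. System: yeast, wild-type or eIF2Bepsilon-R284H mutant. Doses: one dose, 25 µM compound[…]. Buffer or medium: YPD. Signal: turbidity measured as absorbance at 595 nm. Read-out basis: growth inhibition (%) versus cell controls and blanks.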
# eIF2B yeast act = modulators of yeast eIF2B activity | S. cerevisiae eIF2B-epsilon R284H, GCN4-lacZ luminescence | inhibition, % at 25 µM (by protocol) | 27,000 tested, 0.91% active | AID 688;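 active means mutant luminescence inhibited past about 50% while wild type luminescence and mutant growth stay under set limits, limit read from the data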
#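 Material: yeast eIF2B-epsilon R284H mutant carrying GCN4–beta-galactosidase fusion. Medium: YPD yeast growth medium. Incubation: 16 h growth with compound at 30 °C, 90 min Beta-Glo step. Signal: Beta-Glo luminescence plus absorbance at 595 nm. Evaluation: % inhibition of reporter signal and growth versus controls. Doses: 25 µM single dose.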
# * marks the source's active call; other numbers are inactive results; . = no result given.
SMILES,Yeast growth tox,eIF2B yeast act
CN(C)P(=O)(C(Cl)=C(N1CCCCC1)N1CCCCC1)N(C)C,-2,58*
c1ccc2c(c1)CNc1ccccc1O2,-12,57*
COP(=O)(OC)C1(Nc2ccc(C)cc2)CCCCC1,49*,24
CN1CCN(C(=O)COc2ccc(S(=O)(=O)NCc3ccccc3)cc2Cl)CC1,16,.
OC1(c2ccccc2F)CC2CCC(C1)N2CCN1CCOCC1 (centres undefined),24,-9
CC1=CC(=O)C2=C(C)CC(O)C3C(C)C(=O)OC3C12 (centres undefined),12,17
CCN1C(=O)c2ccccc2Sc2ccc(C(=O)N3CCC4(CC3)OCCO4)cc21,-18,27
CCOP(=S)(OCC)SCC(=O)NC(C)(CC)C(=O)O (centres undefined),-7,13
CCCn1ncc(C(=O)O)c1C,-16,.
COCCn1c(-c2ccccc2)cc(C(=O)O)c1C,-7,51*
CC(C)C12CN3CCN(CC(C3)C1O)C2 (centres undefined),5,-18
Cc1ccc2c(c1)CNc1ccccc1O2,16,22
